Reference: ChEMBL document CHEMBL4020823, “Highly Selective, Potent, and Oral mTOR Inhibitor for Treatment of Cancer as Autophagy Inducer” (J Med Chem, 2018)
The source made the active and inactive calls. The rule behind the calls is not given here.

Legend:
MCF7 [1] = assay: Growth inhibition of human MCF7 cells after 72 hrs by CCK8 assay; type: functional, cell-based; settings: MCF7, 72 h
Procedure, shortened: (§1)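 Cells were seeded at 2000–3000 per well and grown 24 h in serum-containing medium. They were then exposed to serially diluted compound for 72 h at 37 °C, 5% CO2. CCK8 reagent was added for 1–4 h and absorbance read at 450 nm. Inhibition = (AC − AS)/(AC − Ab) × 100%. IC50 is the average of at least three independent determinations.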

T47D [2] = assay: Growth inhibition of human T47D cells after 72 hrs by CCK8 assay; type: functional, cell-based; procedure, shortened: as §1
MDA-MB-231 [3] = assay: Growth inhibition of human MDA-MB-231 cells after 72 hrs by CCK8 assay; type: functional, cell-based; settings: MDA-MB-231, 72 h; procedure, shortened: as §1
HeLa [4] = assay: Growth inhibition of human HeLa cells after 72 hrs by CCK8 assay; type: functional, cell-based; procedure, shortened: as §1
SiHa [5] = assay: Growth inhibition of human SiHa cells after 72 hrs by CCK8 assay; type: functional, cell-based; procedure, shortened: as §1
SK-OV-3 = assay: Growth inhibition of human SKOV3 cells after 72 hrs by CCK8 assay; type: functional, cell-based; settings: SK-OV-3, 72 h; procedure, shortened: as §1
OVCAR-5 = assay: Growth inhibition of human OVCAR5 cells after 72 hrs by CCK8 assay; type: functional, cell-based; settings: OVCAR-5, 72 h; procedure, shortened: as §1
NCI-H460 = assay: Growth inhibition of human H460 cells after 72 hrs by CCK8 assay; type: functional, cell-based; settings: NCI-H460, 72 h; procedure, shortened: as §1
T47D [6] = assay: Cell cycle arrest in human T47D cells assessed as decrease in S-phase at 0.5 uM after 24 hrs by propidium iodide-staining based flow cytometric analysis; type: functional
Procedure, shortened: (§2)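 Cells were seeded at 5 × 10^5 cells/mL. At 24 h after plating they were treated with increasing concentrations for 24 h, washed in PBS, and fixed in ice-cold 70% ethanol for at least 24 h. They were stained with propidium iodide plus RNase A for 30 min at 37 °C and analysed by flow cytometry for phase distribution.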

T47D [7] = assay: Cell cycle arrest in human T47D cells assessed as accumulation at G0/G1 phase at 0.5 uM after 24 hrs by propidium iodide-staining based flow cytometric analysis; type: functional; procedure, shortened: as §2
MCF7 [8] = assay: Cell cycle arrest in human MCF7 cells assessed as decrease in S-phase at 0.5 uM after 24 hrs by propidium iodide-staining based flow cytometric analysis; type: functional; procedure, shortened: as §2
MCF7 [9] = assay: Cell cycle arrest in human MCF7 cells assessed as accumulation at G0/G1 phase at 0.5 uM after 24 hrs by propidium iodide-staining based flow cytometric analysis; type: functional; procedure, shortened: as §2
MDA-MB-231 [10] = assay: Cell cycle arrest in human MDA-MB-231 cells assessed as decrease in S-phase at 0.5 uM after 24 hrs by propidium iodide-staining based flow cytometric analysis; type: functional; procedure, shortened: as §2
MDA-MB-231 [11] = assay: Cell cycle arrest in human MDA-MB-231 cells assessed as accumulation at G0/G1 phase at 0.5 uM after 24 hrs by propidium iodide-staining based flow cytometric analysis; type: functional; procedure, shortened: as §2
SiHa [12] = assay: Cell cycle arrest in human SiHa cells assessed as decrease in S-phase at 0.5 uM after 24 hrs by propidium iodide-staining based flow cytometric analysis; type: functional; procedure, shortened: as §2
SiHa [13] = assay: Cell cycle arrest in human SiHa cells assessed as accumulation at G0/G1 phase at 0.5 uM after 24 hrs by propidium iodide-staining based flow cytometric analysis; type: functional; procedure, shortened: as §2
HeLa [14] = assay: Cell cycle arrest in human HeLa cells assessed as decrease in S-phase at 1 uM after 24 hrs by propidium iodide-staining based flow cytometric analysis; type: functional; procedure, shortened: as §2
HeLa [15] = assay: Cell cycle arrest in human HeLa cells assessed as accumulation at G0/G1 phase at 1 uM after 24 hrs by propidium iodide-staining based flow cytometric analysis; type: functional; procedure, shortened: as §2
T47D [16] = assay: Induction of autophagy in human T47D cells assessed as increase in LC3-2 level at 0.5 uM after 48 hrs by Western blot analysis; type: functional, cell-based
Procedure, shortened: (§3)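 Cells treated with test agents at several concentrations for 2 days (48 h). LC3B-II detected by Western blot on lysates, with β-actin as internal control. Membranes blocked in 5% skim milk, primary antibodies at 4 °C overnight, peroxidase-conjugated anti-mouse or anti-rabbit IgG secondary, ECL detection.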

MCF7 [17] = assay: Induction of autophagy in human MCF7 cells assessed as increase in LC3-2 level at 0.5 uM after 48 hrs by Western blot analysis; type: functional, cell-based; procedure, shortened: as §3
MDA-MB-231 [18] = assay: Induction of autophagy in human MDA-MB-231 cells assessed as increase in LC3-2 level at 0.5 uM after 48 hrs by Western blot analysis; type: functional, cell-based; procedure, shortened: as §3
SiHa [19] = assay: Induction of autophagy in human SiHa cells assessed as increase in LC3-2 level at 1 uM after 48 hrs by Western blot analysis; type: functional, cell-based; procedure, shortened: as §3
HeLa [20] = assay: Induction of autophagy in human HeLa cells assessed as increase in LC3-2 level at 2 uM after 48 hrs by Western blot analysis; type: functional, cell-based
Procedure, shortened: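 Cells were treated for 48 h (2 days) with varying concentrations. Whole-cell lysates were immunoblotted for LC3B-II with β-actin as the internal control. Membranes were blocked in 5% skim milk, incubated with primary antibody overnight at 4 °C, then with peroxidase-conjugated secondary, and developed by ECL.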

T47D [21] = assay: Induction of autophagy in human T47D cells assessed as increase in LC3-2 puncta level at 0.5 uM after 48 hrs by immunofluorescence staining based microscopic analysis; type: functional, cell-based
Procedure, shortened: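 Cells seeded on glass coverslips in complete 1640 or DMEM and incubated with inhibitors at different concentrations for 48 h. Fixed in 4% paraformaldehyde, permeabilized with 0.15% Triton X-100, blocked in 4% BSA/PBS for 1 h at room temperature. Anti-LC3B (1:200) overnight, then FITC-conjugated secondary, DAPI nuclear stain. LC3B-II puncta viewed by fluorescence microscopy.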

T47D [22] = assay: Antitumor activity against human T47D cells xenografted in BALB/c nude mouse assessed as decrease in tumor growth at 60 mg/kg, po administered via gavage after 3 weeks relative to control; type: functional; settings: 504 h, read-out: TGI
T47D [23] = assay: Antitumor activity against human T47D cells xenografted in BALB/c nude mouse assessed as tumor weight at 60 mg/kg, po administered via gavage after 3 weeks (reference value: 1.23 g); type: functional

IC50 (MCF7 [1]): 4.98 µM | IC50 (T47D [2]): 1.58 µM | IC50 (MDA-MB-231 [3]): > 10 µM | IC50 (HeLa [4]): > 10 µM | IC50 (SK-OV-3): > 10 µM | IC50 (OVCAR-5): > 10 µM | IC50 (NCI-H460): > 10 µM
SMILES: CO[C@H]1C[C@@H]2CC[C@@H](C)[C@@](O)(O2)C(=O)C(=O)N2CCCC[C@H]2C(=O)O[C@H]([C@H](C)C[C@@H]2CC[C@@H](O)[C@H](OC)C2)CC(=O)[C@H](C)/C=C(\C)[C@@H](O)[C@@H](OC)C(=O)[C@H](C)C[C@H](C)/C=C/C=C/C=C/1C [SIROLIMUS]
IC50 (SiHa [5]): 1.76 µM | Activity (T47D [6]): Active | Activity (T47D [7]): Active | Activity (MCF7 [8]): Active | Activity (MCF7 [9]): Active | Activity (MDA-MB-231 [10]): Active | Activity (MDA-MB-231 [11]): Active | Activity (SiHa [12]): Active | Activity (SiHa [13]): Active | Activity (HeLa [14]): Active | Activity (HeLa [15]): Active | Activity (T47D [16]): Active | Activity (MCF7 [17]): Active | Activity (MDA-MB-231 [18]): Active | Activity (SiHa [19]): Active | Activity (HeLa [20]): Active | Activity (T47D [21]): Dose-dependent effect | inhibition in vivo at 60 mg/kg (T47D [22]): 72.4% | Activity (T47D [23]): 0.36 g
